20 compounds from PMC12282580 (RSC Advances, 2025) can be followed below.

In data set [1] the test system is SW620 cells (colon cancer). The data set can be described thus: Cytotoxicity assay. The data set is classed as cell-based. The conditions noted are these: Homo sapiens, SW-620, 48 h, read-out: Cytotoxicity (IC50) SW620.
Data set [2] has as its system SW620 human colon cancer cells. As to the kind of experiment: Cell cycle analysis. In kind it is cell-based. The conditions noted are these: 5 μM, 24-hour treatment, effect less pronounced for 7d and 11d compared to SAHA. The essentials:
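Controls were untreated cells and vehicle-treated cells (DMSO 0.05%). Data shown as histograms plus bar graphs.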

Data set [3] concerns SW620 human colon cancer cells. As to the kind of experiment: Apoptosis assay. In kind it is cell-based. The conditions noted are these: 5 μM, 24-hour treatment, early apoptosis levels exceeding those observed with SAHA. The essentials:
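Annexin V-FITC/PI dual staining, with untreated and vehicle (DMSO 0.05%) controls. Data presented as histograms with accompanying bar graphs.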

The test system of data set [4] is SW620 cells. The data set can be described thus: Morphological changes. The data set is classed as cell-based, human. The conditions noted are these: 5 μM, 24-hour treatment. The method in brief: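 SW620 cells exposed to test compound at 5 μM for 24 h, then photographed on an imaging system through 20× or 40× objectives to record morphology.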
The test system of data set [5] is MDA-MB-231 cells (breast cancer). The data set can be described thus: Cytotoxicity assay. In kind it is cell-based, human. The following applies: read-out: Cytotoxicity (IC50) MDA-MB-231; MDA-MB-231 breast cancer; 48h; MTT.

For orientation: IC50 means the concentration that gives 50% inhibition. Turning to `COc1cccc2c1C(=O)c1c(O)c3c(c(O)c1C2=O)C[C@@](O)(C(=O)CO)C[C@@H]3O[C@H]1C[C@H](N)[C@H](O)[C@H](C)O1` [ADR, adriamycin, reference compound], the IC50 in data set [1] was found to be 0.56 ± 0.1 µM. For `O=C(NO)c1ccc(Cn2cc(Cn3cnc4ccccc4c3=O)nn2)cc1` [Compound 7a, N-Hydroxy-4-((4-((4-oxoquinazolin-3(4H)-yl)methyl)-1H-1,2,3-triazol-1-yl)methyl)benzamide], the half-inhibitory concentration (IC50) in data set [1] was 9.21 ± 0.72 µM. On the same count and under the same terms, the result for `Cc1ccc2ncn(Cc3cn(Cc4ccc(C(=O)NO)cc4)nn3)c(=O)c2c1` [Compound 7b, N-Hydroxy-4-((4-((6-methyl-4-oxoquinazolin-3(4H)-yl)methyl)-1H-1,2,3-triazol-1-yl)methyl)benzamide] reads 43.1 ± 4.55 µM; that for `Cc1ccc2c(=O)n(Cc3cn(Cc4ccc(C(=O)NO)cc4)nn3)cnc2c1` [Compound 7c, N-Hydroxy-4-((4-((7-methyl-4-oxoquinazolin-3(4H)-yl)methyl)-1H-1,2,3-triazol-1-yl)methyl)benzamide], 7.34 ± 0.94 µM. Take `O=C(NO)c1ccc(Cn2cc(Cn3cnc4ccc(Cl)cc4c3=O)nn2)cc1` [Compound 7d, 4-((4-((6-Chloro-4-oxoquinazolin-3(4H)-yl)methyl)-1H-1,2,3-triazol-1-yl)methyl)-N-hydroxybenzamide]: in data set [1], the concentration for half-maximal inhibition (IC50) stood at 3.64 ± 0.31 µM. Besides, the Cell cycle effect result in data set [2] was “induced G2/M phase cell cycle arrest”. In data set [3], the Pro-apoptotic effect result is “significantly induced early and late apoptosis”. Further, the Morphological changes entry in data set [4] is given as “induced characteristic apoptotic morphological alterations”.

Take `O=C(NO)c1ccc(Cn2cc(Cn3cnc4ccc(F)cc4c3=O)nn2)cc1` [Compound 7e, 4-((4-((6-Fluoro-4-oxoquinazolin-3(4H)-yl)methyl)-1H-1,2,3-triazol-1-yl)methyl)-N-hydroxybenzamide]: in data set [1], the half-inhibitory concentration (IC50) worked out at 5.87 ± 1.55 µM. Still for that read-out and setting: the result for `O=C(NO)c1ccc(Cn2cc(Cn3cnc4cc(F)ccc4c3=O)nn2)cc1` [Compound 7f, 4-((4-((7-Fluoro-4-oxoquinazolin-3(4H)-yl)methyl)-1H-1,2,3-triazol-1-yl)methyl)-N-hydroxybenzamide] reads 8.23 ± 2.04 µM; that for `O=C(NO)c1ccc(Cn2cc(Cn3cnc4ccc(Br)cc4c3=O)nn2)cc1` [Compound 7g, 4-((4-((6-Bromo-4-oxoquinazolin-3(4H)-yl)methyl)-1H-1,2,3-triazol-1-yl)methyl)-N-hydroxybenzamide], 20.8 ± 5.32 µM; that for `O=C(NO)c1ccc(Cn2cc(Cn3cnc4cc(Br)ccc4c3=O)nn2)cc1` [Compound 7h, 4-((4-((7-Bromo-4-oxoquinazolin-3(4H)-yl)methyl)-1H-1,2,3-triazol-1-yl)methyl)-N-hydroxybenzamide], 3.77 ± 1.87 µM. Same read-out and setting: with `O=C(NO)c1ccc(Cn2cc(Cn3cnc4ccc(I)cc4c3=O)nn2)cc1` [Compound 7i, N-Hydroxy-4-((4-((6-iodo-4-oxoquinazolin-3(4H)-yl)methyl)-1H-1,2,3-triazol-1-yl)methyl)benzamide] the figure was 5.52 ± 1.04 µM. On the same count and under the same terms, with `O=C(/C=C/c1ccc(Cn2cc(Cn3cnc4ccccc4c3=O)nn2)cc1)NO` [Compound 11a, (E)-N-Hydroxy-3-(4-((4-((4-oxoquinazolin-3(4H)-yl)methyl)-1H-1,2,3-triazol-1-yl)methyl)phenyl)acrylamide] the figure was 5.07 ± 2.92 µM; with `Cc1ccc2ncn(Cc3cn(Cc4ccc(/C=C/C(=O)NO)cc4)nn3)c(=O)c2c1` [Compound 11b, (E)-N-Hydroxy-3-(4-((4-((6-methyl-4-oxoquinazolin-3(4H)-yl)methyl)-1H-1,2,3-triazol-1-yl)methyl)phenyl)acrylamide], 9.82 ± 2.46 µM. Consider `Cc1ccc2c(=O)n(Cc3cn(Cc4ccc(/C=C/C(=O)NO)cc4)nn3)cnc2c1` [Compound 11c, (E)-N-Hydroxy-3-(4-((4-((7-methyl-4-oxoquinazolin-3(4H)-yl)methyl)-1H-1,2,3-triazol-1-yl)methyl)phenyl)acrylamide], for which, in data set [1], the IC50 is 11.7 ± 4.39 µM.

For `O=C(/C=C/c1ccc(Cn2cc(Cn3cnc4ccc(Cl)cc4c3=O)nn2)cc1)NO` [Compound 11d, (E)-3-(4-((4-((6-Chloro-4-oxoquinazolin-3(4H)-yl)methyl)-1H-1,2,3-triazol-1-yl)methyl)phenyl)-N-hydroxyacrylamide], the IC50 in data set [1] was determined as 3.15 ± 0.33 µM. For the same compound, the Cell cycle effect result in data set [2] is listed as “induced G2/M phase cell cycle arrest”. The Pro-apoptotic effect entry in data set [3] is “significantly induced early and late apoptosis”. For the same compound, in data set [4], the Morphological changes entry is reported as “induced characteristic apoptotic morphological alterations”. As for `O=C(/C=C/c1ccc(Cn2cc(Cn3cnc4ccc(F)cc4c3=O)nn2)cc1)NO` [Compound 11e, (E)-3-(4-((4-((6-Fluoro-4-oxoquinazolin-3(4H)-yl)methyl)-1H-1,2,3-triazol-1-yl)methyl)phenyl)-N-hydroxyacrylamide], in data set [1], the IC50 came out at 4.57 ± 3.54 µM. Same read-out and setting: with `O=C(/C=C/c1ccc(Cn2cc(Cn3cnc4cc(F)ccc4c3=O)nn2)cc1)NO` [Compound 11f, (E)-3-(4-((4-((7-Fluoro-4-oxoquinazolin-3(4H)-yl)methyl)-1H-1,2,3-triazol-1-yl)methyl)phenyl)-N-hydroxyacrylamide] the figure was 5.34 ± 0.76 µM. As for `O=C(/C=C/c1ccc(Cn2cc(Cn3cnc4ccc(Br)cc4c3=O)nn2)cc1)NO` [Compound 11g, (E)-3-(4-((4-((6-Bromo-4-oxoquinazolin-3(4H)-yl)methyl)-1H-1,2,3-triazol-1-yl)methyl)phenyl)-N-hydroxyacrylamide], the IC50 in data set [1] is 9.16 ± 0.08 µM; in data set [5], 9.07 ± 0.42 µM.

In the case of `O=C(/C=C/c1ccc(Cn2cc(Cn3cnc4cc(Br)ccc4c3=O)nn2)cc1)NO` [Compound 11h, (E)-3-(4-((4-((7-Bromo-4-oxoquinazolin-3(4H)-yl)methyl)-1H-1,2,3-triazol-1-yl)methyl)phenyl)-N-hydroxyacrylamide], the results for the IC50 in data set [1] and in data set [5] were 5.73 ± 0.76 µM and 5.55 ± 0.18 µM, respectively.

As for `O=C(/C=C/c1ccc(Cn2cc(Cn3cnc4ccc(I)cc4c3=O)nn2)cc1)NO` [Compound 11i, (E)-N-Hydroxy-3-(4-((4-((6-iodo-4-oxoquinazolin-3(4H)-yl)methyl)-1H-1,2,3-triazol-1-yl)methyl)phenyl)acrylamide], in data set [1], the half-maximal inhibitory concentration (IC50) is 28.5 ± 8.19 µM. On to `O=C(CCCCCCC(=O)Nc1ccccc1)NO` [SAHA, suberoylanilide hydroxamic acid, reference compound], for which the Cell cycle effect result in data set [2] was “induced G2/M phase cell cycle arrest”.
